Experiment [1] relates to Candida. Briefly: Antifungal activity against Candida mycoderma after 24 hrs by two-fold serial dilution method. In kind it is functional. The procedure, abridged: (§1)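 Spore suspension in sterile distilled water from one-day-old cultures on Sabouraud agar, final 1–5 × 10³ spore mL⁻¹. Compound stocks diluted in sterile RPMI 1640 as two-fold serial dilutions in microdilution plates. MIC is the lowest concentration completely inhibiting growth. Growth monitored visually and spectrophotometrically, in triplicate.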

The subject of experiment [2] is Candida albicans. Description: Antifungal activity against Candida albicans ATCC 76615 after 24 hrs by two-fold serial dilution method. Type of experiment: functional. As to conditions: ATCC 76615, 24 h. The procedure, abridged:
as §1

For experiment [3], the system named is Salmonella typhi. Description: Antibacterial activity against Bacillus typhi after 24 hrs by two-fold serial dilution method. As to conditions: Salmonella enterica. In kind it is functional, Salmonella enterica subsp. enterica serovar Typhi. Summed up: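 Two-fold serial dilution in 96-well plates following NCCLS; compounds dissolved in DMSO as stocks, then diluted in Mueller-Hinton broth; bacterial suspension adjusted with sterile saline to 1 × 10⁵ CFU; MIC taken as lowest concentration completely inhibiting growth, monitored visually and spectrophotometrically; DMSO-plus-inoculum well as solvent control; triplicate.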

In experiment [4] the test system is Pseudomonas aeruginosa. Briefly: Antibacterial activity against Pseudomonas aeruginosa ATCC 27853 after 24 hrs by two-fold serial dilution method. Conditions: ATCC 27853, 24 h. Type of experiment: functional. Summed up: (§2)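 MIC taken as the lowest concentration giving complete growth inhibition, by standard two-fold serial dilution in 96-well plates following NCCLS. Stocks in DMSO, diluted in Mueller–Hinton broth. Inoculum adjusted with sterile saline to 1 × 10⁵ CFU. DMSO with inoculum and no drug served as solvent control. Growth read visually and spectrophotometrically, in triplicate.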

Experiment [5] deals with Escherichia coli. Description: Antibacterial activity against Escherichia coli JM109 after 24 hrs by two-fold serial dilution method. Type of experiment: functional. Conditions: JM109, 24 h.
For experiment [6], the system named is Bacillus. Briefly: Antibacterial activity against Bacillus proteus ATCC 13315 after 24 hrs by two-fold serial dilution method. In kind it is functional. Conditions: ATCC 13315, 24 h. The procedure, abridged: as §2
Experiment [7] deals with Micrococcus luteus. Description: Antibacterial activity against Micrococcus luteus ATCC 4698 after 24 hrs by two-fold serial dilution method. In kind it is functional. As to conditions: ATCC 4698, 24 h. Summed up:
as §2

Experiment [8] deals with Bacillus subtilis. Description: Antibacterial activity against Bacillus subtilis ATCC 21216 after 24 hrs by two-fold serial dilution method. In kind it is functional. Conditions: ATCC 21216, 24 h. The procedure, abridged: as §2
Experiment [9] concerns Staphylococcus aureus. Briefly: Antibacterial activity against methicillin-resistant Staphylococcus aureus N315 after 24 hrs by two-fold serial dilution method. Type of experiment: functional. Conditions: N315, 24 h.
The test system of experiment [10] is Staphylococcus aureus. Briefly: Antibacterial activity against Staphylococcus aureus ATCC 6538 after 24 hrs by two-fold serial dilution method. In kind it is functional. As to conditions: ATCC 6538, 24 h.
The test system of experiment [11] is Aspergillus flavus. Description: Potentiation of fluconazole-induced antifungal activity against Aspergillus flavus at 4 times MIC after 24 hrs by two-fold serial dilution method. In kind it is functional.
In experiment [12] the test system is Saccharomyces cerevisiae. Description: Potentiation of fluconazole-induced antifungal activity against Saccharomyces cerevisiae at 4 times MIC after 24 hrs by two-fold serial dilution method. Type of experiment: functional.
Experiment [13] concerns Cyberlindnera jadinii. Briefly: Potentiation of fluconazole-induced antifungal activity against Candida utilis at 8 times MIC after 24 hrs by two-fold serial dilution method. In kind it is functional.
The subject of experiment [14] is Candida. Description: Potentiation of fluconazole-induced antifungal activity against Candida mycoderma at 4 times MIC after 24 hrs by two-fold serial dilution method. Type of experiment: functional.
For experiment [15], the system named is Candida albicans. Briefly: Potentiation of fluconazole-induced antifungal activity against Candida albicans ATCC 76615 at 4 times MIC after 24 hrs by two-fold serial dilution method. Type of experiment: functional.
Experiment [16] relates to Salmonella typhi. Briefly: Potentiation of norfloxacin-induced antibacterial activity against Bacillus typhi at 4 times MIC after 24 hrs by two-fold serial dilution method. Type of experiment: functional, Salmonella enterica subsp. enterica serovar Typhi.
Experiment [17] has as its system Pseudomonas aeruginosa. Description: Potentiation of norfloxacin-induced antibacterial activity against Pseudomonas aeruginosa ATCC 27853 at 2 times MIC after 24 hrs by two-fold serial dilution method. In kind it is functional.
In experiment [18] the test system is Escherichia coli. Description: Potentiation of norfloxacin-induced antibacterial activity against Escherichia coli JM109 at 2 times MIC after 24 hrs by two-fold serial dilution method. Type of experiment: functional.
The test system of experiment [19] is Bacillus. Description: Potentiation of norfloxacin-induced antibacterial activity against Bacillus proteus ATCC 13315 at 2 times MIC after 24 hrs by two-fold serial dilution method. In kind it is functional.
For experiment [20], the system named is Micrococcus luteus. Description: Potentiation of norfloxacin-induced antibacterial activity against Micrococcus luteus ATCC 4698 at 2 times MIC after 24 hrs by two-fold serial dilution method. Type of experiment: functional.
Experiment [21] deals with Bacillus subtilis. Briefly: Potentiation of norfloxacin-induced antibacterial activity against Bacillus subtilis ATCC 21216 at 2 times MIC after 24 hrs by two-fold serial dilution method. In kind it is functional.
For experiment [22], the system named is Staphylococcus aureus. Briefly: Potentiation of norfloxacin-induced antibacterial activity against Staphylococcus aureus ATCC 6538 at MIC after 24 hrs by two-fold serial dilution method. Type of experiment: functional.
Experiment [23] has as its system Salmonella typhi. Briefly: Potentiation of chloromycin-induced antibacterial activity against Bacillus typhi at 4 times MIC after 24 hrs by two-fold serial dilution method. Type of experiment: functional, Salmonella enterica subsp. enterica serovar Typhi.
Experiment [24] has as its system Pseudomonas aeruginosa. Description: Potentiation of chloromycin-induced antibacterial activity against Pseudomonas aeruginosa ATCC 27853 at 2 times MIC after 24 hrs by two-fold serial dilution method. Type of experiment: functional.
Experiment [25] deals with Escherichia coli. Description: Potentiation of chloromycin-induced antibacterial activity against Escherichia coli JM109 at MIC after 24 hrs by two-fold serial dilution method. In kind it is functional.
Experiment [26] has as its system Bacillus. Description: Potentiation of chloromycin-induced antibacterial activity against Bacillus proteus ATCC 13315 at 2 times MIC after 24 hrs by two-fold serial dilution method. Type of experiment: functional.
Experiment [27] deals with Micrococcus luteus. Description: Potentiation of chloromycin-induced antibacterial activity against Micrococcus luteus ATCC 4698 at 2 times MIC after 24 hrs by two-fold serial dilution method. In kind it is functional.
In experiment [28] the test system is Bacillus subtilis. Description: Potentiation of chloromycin-induced antibacterial activity against Bacillus subtilis ATCC 21216 at 4 times MIC after 24 hrs by two-fold serial dilution method. Type of experiment: functional.
For experiment [29], the system named is Staphylococcus aureus. Description: Potentiation of chloromycin-induced antibacterial activity against Staphylococcus aureus ATCC 6538 at MIC after 24 hrs by two-fold serial dilution method. Type of experiment: functional.
For experiment [30], the system named is Aspergillus flavus. Briefly: Antifungal activity against Aspergillus flavus after 24 hrs by two-fold serial dilution method. Type of experiment: functional. Summed up: as §1
Experiment [31] deals with Cyberlindnera jadinii. Description: Antifungal activity against Candida utilis after 24 hrs by two-fold serial dilution method. Type of experiment: functional. Conditions: Williopsis jadinii. Summed up:
as §1

For experiment [32], the system named is Saccharomyces cerevisiae. Briefly: Antifungal activity against Saccharomyces cerevisiae after 24 hrs by two-fold serial dilution method. In kind it is functional. Summed up:
as §1

In brackets after ≈: the same amount, converted by molar mass.

Consider `Fc1ccc(CN(Cc2nc3ccccc3[nH]2)c2cc(C(F)(F)F)cc(C(F)(F)F)c2)c(F)c1`, for which the MIC in [1] came to 32 µg/mL (≈ 65.9 µM); in [2], 16 µg/mL (≈ 33 µM); in [3], 32 µg/mL (≈ 65.9 µM); in experiment [4], 16 µg/mL (≈ 33 µM); in experiment [5], 16 µg/mL (≈ 33 µM); in experiment [6], 16 µg/mL (≈ 33 µM). The MIC in [7] amounted to 8 µg/mL (≈ 16.5 µM); in [8], 16 µg/mL (≈ 33 µM); in [9], 32 µg/mL (≈ 65.9 µM); in experiment [10] it was 8 µg/mL (≈ 16.5 µM); in experiment [30] it was 16 µg/mL (≈ 33 µM); in [31] it was 32 µg/mL (≈ 65.9 µM). The lowest concentration to inhibit growth in experiment [32] (MIC) was 16 µg/mL (≈ 33 µM). The “fractional inhibitory concentration index (FICI)” value in experiment [11] amounted to 0.375; in [12], 0.375; in experiment [13] it was 0.5; in experiment [14] it was 0.25; in experiment [15], 0.25; in [16], 0.25. Also, the “fractional inhibitory concentration index (FICI)” value in experiment [17] is given as 0.375; in experiment [18], 0.375; in experiment [19] it was 0.25; in experiment [20] it was 0.375; in experiment [21], 0.25; in experiment [22], 0.25. Further, the “fractional inhibitory concentration index (FICI)” value was 0.25 in experiment [23]; 0.25 in [24]; 0.25 in experiment [25]; 0.25 in experiment [26]; 0.5 in experiment [27]; 0.375 in experiment [28]. Further, the “fractional inhibitory concentration index (FICI)” value in [29] came out at 0.25.

As for `FC(F)(F)c1cccc(NCc2nc3ccccc3[nH]2)c1`, the MIC amounted to 16 µg/mL (≈ 54.9 µM) in experiment [1]; 32 µg/mL (≈ 110 µM) in [2]; 32 µg/mL (≈ 110 µM) in [3]; 64 µg/mL (≈ 220 µM) in experiment [4]; 32 µg/mL (≈ 110 µM) in [5]; 16 µg/mL (≈ 54.9 µM) in [6]. Moreover, the MIC in experiment [7] was 32 µg/mL (≈ 110 µM); in experiment [8] it was 32 µg/mL (≈ 110 µM); in [9], 16 µg/mL (≈ 54.9 µM); in experiment [10], 16 µg/mL (≈ 54.9 µM); in experiment [30] it was 16 µg/mL (≈ 54.9 µM); in experiment [31], 32 µg/mL (≈ 110 µM). For the same compound, it took 32 µg/mL (≈ 110 µM) to inhibit growth in experiment [32] (MIC).
